These results are taken from ChEMBL document CHEMBL1144062, “A new tyrosine kinase inhibitor from the marine brown alga Stypopodium zonale” (J Nat Prod, 1999).

For experiment [1], the system named is Microbotryum violaceum. In words: Antifungal activity against Ustilago violacea at 50 ug/disk. The experiment is classed as functional. Put shortly:
(§1)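 Agar diffusion assay: 50 µg of compound applied per filter disk on seeded agar. The read-out is the inhibition zone, measured in mm from the edge of the filter disk.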

Experiment [2] concerns the target Tyrosine-protein kinase Lck (Homo sapiens, UniProt P06239). In words: Inhibition of tyrosine kinase p56-lck.
Experiment [3] deals with Aspergillus pseudoglaucus. In words: Antifungal activity against Eurotium repens at 50 ug/disk. The experiment is classed as functional. As to conditions: for zone of inhibition at 50 µg/disc: read-out: IZ. In outline: as §1
The test system of experiment [4] is [Chlorella] fusca. In words: Antialgal activity against Chlorella fusca at 50 ug/disk. To be noted: Scenedesmus fuscus; for zone of inhibition at 50 µg/disc: read-out: IZ. The experiment is classed as functional. In outline: as §1
In experiment [5] the test system is Fusarium oxysporum. In words: Antifungal activity against Fusarium oxysporum at 50 ug/disk. The experiment is classed as functional. Put shortly:
as §1

The target in experiment [6] is Human immunodeficiency virus type 1 reverse transcriptase (Human immunodeficiency virus 1) (UniProt Q72547). In words: Inhibition of HIV1 RT.
In experiment [7] the test system is Escherichia coli. In words: Antibacterial activity against Escherichia coli at 50 ug/disk. The experiment is classed as functional. As to conditions: for zone of inhibition at 50 µg/disc: read-out: IZ. In outline:
as §1

For experiment [8], the system named is Priestia megaterium. In words: Antibacterial activity against Bacillus megaterium at 50 ug/disk. The experiment is classed as functional. To be noted: for zone of inhibition at 50 µg/disc: read-out: IZ. In outline: as §1
The test system of experiment [9] is Mycotypha microspora. In words: Antifungal activity against Mycotypha microspora at 50 ug/disk. The format is functional. Put shortly:
as §1

The source made the active and inactive calls. The calls are words filed in the database; no cut-off is given here.

`COc1cc(C)c(O)c(C[C@]2(C)[C@H]3CCC(=C(C)C)[C@@H](CCC(=O)O)[C@]3(C)CC[C@H]2C)c1` [ATOMARIC ACID]: the result in experiment [1], in experiment [3], in [5], in experiment [6] and in [9] was inactive. The midpoint of inhibition in experiment [2], the IC50, lay at 208 µM. In addition, the values for the zone of inhibition at 50 µg/disc in experiment [4], in experiment [7] and in experiment [8] were 5 mm, 1 mm and 1 mm, respectively.

Consider `CCOC(=O)c1ccccc1C(=O)OCC` [DIETHYL PHTHALATE], for which the values for the zone of inhibition at 50 µg/disc in experiment [4] and in experiment [8] were 13 mm and 10 mm, respectively.

Regarding `Clc1ccc(COC(Cn2ccnc2)c2ccc(Cl)cc2Cl)c(Cl)c1` (stereo unspecified) [MICONAZOLE], the zone of inhibition at 50 µg/disc in experiment [1] (read-out: IZ) was 32 mm; in experiment [3], 20 mm; in experiment [4], 4 mm; in experiment [5] (read-out: IZ), 3 mm; in [9] (read-out: IZ), 5 mm.

Regarding `CC1=CC(=O)C=C(C[C@]2(C)[C@H]3CCC(=C(C)C)[C@@H](CCC(=O)O)[C@]3(C)CC[C@H]2C)C1=O` [STYPOQUINONIC ACID], the outcome in experiment [1], in experiment [3], in [4], in experiment [5], in [6] and in [9] was inactive. The compound further gave a half-maximal inhibitory concentration (IC50) in experiment [2] of 187 µM. Also, the zone of inhibition at 50 µg/disc in experiment [7] and in experiment [8] was 1 mm throughout.

As for `Cc1cc(O)cc2c1O[C@@]1(C)CC[C@@H]3[C@@]4(C)CC[C@H](O)C(C)(C)[C@@H]4CC[C@@]3(C)[C@@H]1C2` [TAONDIOL], the result in [2], in experiment [4], in experiment [6], in experiment [7] and in experiment [8] was inactive. In experiment [3], the zone of inhibition at 50 µg/disc was determined as 2 mm.

Usually IC50 stands for the midpoint of a concentration-inhibition curve. Lower therefore signals higher potency.
